Results: publication PMC7250216 (Biomedicine & pharmacotherapy = Biomedecine & …, 2020)
Bridges are numbered along the chain shown (N, C = ends). Where no end group is shown, it is not given here.

Columns and labels:
[1] = tested on: non-transfected CHO-K1 cells; conditions: ref 35 (Pierce et al. 2020); cited from earlier work
[2] = tested on: untransfected CHO-K1 cells; conditions: ref 35 (Pierce et al. 2020); cited from earlier work
[3] = tested on: marmoset vasopressin receptor 1a (mV1aR); assay: FLIPR Membrane Potential; format: cell-based, marmoset (Callithrix jacchus); conditions: mV1aR expressing cells
Summary of the method: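 CHO-K1 cells stably expressing the species' V1aR were plated at 0.3 million cells/mL and grown overnight. They were loaded with FMP Blue in Locke's buffer (pH 7.4, 2.3 mM CaCl2) for 45 min at 37°C. After 60 s baseline, log concentrations of peptide were added, with all peptides run in parallel on one plate. Reads were ex 530/em 565 nm every 2 s for 200 s.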

[4] = tested on: membrane hyperpolarization in hV1aR-expressing CHO cells; format: cell-based, Chinese hamster
[5] = tested on: membrane hyperpolarization in qV1aR-expressing CHO cells; format: cell-based, Chinese hamster
[6] = tested on: membrane hyperpolarization in mV1aR-expressing CHO cells; format: cell-based, Chinese hamster
[7] = tested on: intracellular Ca2+ mobilization in mV1aR-expressing CHO cells; format: cell-based, Chinese hamster; conditions: 1 μM final concentration
Summary of the method: (§1)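 Stably receptor-transfected CHO-K1 cells were plated at 0.3 million cells/mL and grown overnight. They were loaded for 60 min at 37°C with 4 μM Fluo-3 AM and 0.04% pluronic acid in Locke's buffer (pH 7.4, 2.3 mM CaCl2, 0.5 mM probenecid), then washed four times. Thapsigargin (1 μM final) was given for 5 min. After 60 s baseline, peptide was added and read at ex 488/em 538 nm every 2 s for 200 s.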

[8] = tested on: intracellular Ca2+ mobilization in hV1aR-expressing CHO cells; format: cell-based, Chinese hamster; conditions: 1 μM final concentration
Summary of the method: as §1

[9] = tested on: intracellular Ca2+ mobilization in qV1aR-expressing CHO cells; format: cell-based, Chinese hamster; conditions: 1 μM final concentration
Summary of the method: as §1

N=C(N)NCCC[C@H](NC(=O)[C@@H]1CCCN1C(=O)[C@@H]1CSSC[C@H](N)C(=O)N[C@@H](Cc2ccc(O)cc2)C(=O)N[C@@H](Cc2ccccc2)C(=O)N[C@@H](CCC(N)=O)C(=O)N[C@@H](CC(N)=O)C(=O)N1)C(=O)NCC(N)=O [AVP, Arginine vasopressin]
Ca2+ mobilization [1]: did not mobilize
induced hyperpolarizing response [2]: absence
shape of concentration response curve, membrane hyperpolarization [3]: U-shaped concentration response curve

CC(=O)OCOC(=O)CN(CC(=O)OCOC(C)=O)c1ccccc1OCCOc1ccccc1N(CC(=O)OCOC(C)=O)CC(=O)OCOC(C)=O [BAPTA-AM, 1,2-Bis(2-aminophenoxy)ethane-N,N,N′,N′-tetraacetic acid tetrakis (acetoxymethyl ester)]
effect of pretreatment on AVP and OT-analog induced membrane hyperpolarization [4]: blocked
effect of pretreatment on AVP and OT-analog induced membrane hyperpolarization [5]: blocked
effect of pretreatment on AVP and OT-analog induced membrane hyperpolarization [6]: blocked

Clc1ccccc1C(c1ccccc1)(c1ccccc1)n1cccn1 [TRAM-34]
effect of pretreatment on AVP and OT-analog induced membrane hyperpolarization [4]: most effective inhibition
effect on SKA-31-induced membrane hyperpolarization [4]: inhibited
effect of pretreatment on AVP and OT-analog induced membrane hyperpolarization [5]: most effective inhibition
effect on SKA-31-induced membrane hyperpolarization [5]: inhibited
effect of pretreatment on AVP and OT-analog induced membrane hyperpolarization [6]: most effective inhibition
effect on SKA-31-induced membrane hyperpolarization [6]: inhibited

CC(C)(O)[C@H]1O[C@H]2CC[C@@]3(C)[C@@](O)(CC[C@H]4Cc5c([nH]c6ccccc56)[C@@]43C)C2=CC1=O [paxilline]
effect of pretreatment on AVP and OT-analog induced membrane hyperpolarization [4]: little to no effect
effect on NS-1619-induced membrane hyperpolarization [4]: inhibited
effect on NS-1619-induced membrane hyperpolarization [5]: inhibited
inhibition of AVP or OT-analog induced membrane hyperpolarization [5]: 15-30%
effect of pretreatment on AVP and OT-analog induced membrane hyperpolarization [6]: little to no effect
effect on NS-1619-induced membrane hyperpolarization [6]: inhibited

C/C=C(/C)C(=O)O[C@H]1C(C)=C2[C@H]([C@@H]1OC(=O)CCCCCCC)[C@@](C)(OC(C)=O)C[C@H](OC(=O)CCC)[C@@]1(O)[C@H]2OC(=O)[C@@]1(C)O [thapsigargin]
effect of pretreatment on AVP and OT-analog induced membrane hyperpolarization [4]: eliminated
effect of pretreatment on AVP and OT-analog induced calcium mobilization [7]: blocked
effect of pretreatment on AVP and OT-analog induced membrane hyperpolarization [5]: eliminated
effect of pretreatment on AVP and OT-analog induced calcium mobilization [8]: blocked
effect of pretreatment on AVP and OT-analog induced calcium mobilization [9]: blocked
effect of pretreatment on AVP and OT-analog induced membrane hyperpolarization [6]: eliminated

apamin: selective inhibitor of SKCa channels (CNCKAPETALCARRCQQH-NH2; disulfide 1-11, 3-15; UniProt P01500 28-45, looked up)
effect on AVP or Pro^8-OT-induced hyperpolarizing response [4]: did not markedly affect
reduction of Leu^8-OT-induced membrane hyperpolarization [4]: ~ 50%
inhibition of AVP or OT-analog induced membrane hyperpolarization [5]: ≤ 10%
inhibition of AVP or OT-analog induced membrane hyperpolarization [6]: ≤ 10%
